Reference: ChEMBL document CHEMBL3286188 (J Med Chem, 2014)
Activity calls are given as the source filed them. The rule behind the calls is not given here.

Tests used:
[1] = biological target: T1, Estrogen receptor (Homo sapiens) (UniProt P03372); assay: Agonist activity at ER in human MCF7:WS8 cells assessed as increase in PgR gene expression at 10^-6 M after 48 hrs by RT-PCR analysis; assay type: cell-based
T1 sequence (whole entry): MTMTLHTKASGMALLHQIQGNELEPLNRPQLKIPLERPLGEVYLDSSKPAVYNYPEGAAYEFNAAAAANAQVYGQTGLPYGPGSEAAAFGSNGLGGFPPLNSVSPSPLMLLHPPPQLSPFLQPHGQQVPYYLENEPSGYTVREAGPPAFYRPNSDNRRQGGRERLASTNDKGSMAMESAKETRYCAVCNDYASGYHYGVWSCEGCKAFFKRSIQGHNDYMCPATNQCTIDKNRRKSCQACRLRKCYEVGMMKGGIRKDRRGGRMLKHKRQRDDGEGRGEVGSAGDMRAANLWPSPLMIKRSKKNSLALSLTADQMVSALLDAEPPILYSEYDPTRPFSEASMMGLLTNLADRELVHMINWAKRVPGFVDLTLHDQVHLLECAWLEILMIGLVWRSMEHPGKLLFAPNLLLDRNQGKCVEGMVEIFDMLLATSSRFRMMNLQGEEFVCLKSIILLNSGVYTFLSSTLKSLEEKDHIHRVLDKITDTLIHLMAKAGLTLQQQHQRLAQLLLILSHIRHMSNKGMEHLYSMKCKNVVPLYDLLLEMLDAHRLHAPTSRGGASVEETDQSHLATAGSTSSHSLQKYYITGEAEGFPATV
Outline: (§1)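 After 3 days estrogen starvation, MCF-7:WS8 cells were seeded at 300 000 cells/well and treated for 48 h, then harvested in Trizol. pS2, GREB1 and PgR mRNA measured by real-time PCR with primers checked by single-peak dissociation curves.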

[2] = biological target: T1, Estrogen receptor (Homo sapiens); assay: Agonist activity at ER in human MCF7:WS8 cells assessed as increase in cell growth by measuring DNA level at 10^-6 M after 7 days by fluorescence analysis; assay type: cell-based
Outline: (§2)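 MCF-7:WS8 cells kept 3 days in phenol red-free RPMI 1640 with 10% charcoal-stripped serum, then seeded at 10 000 cells/well. Next day treated with serial dilutions (10–12 to 10–6 M) or single therapeutic-level concentrations in estrogen-free medium. Medium changed every 2 days, 7 days total, triplicate points.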

[3] = biological target: T1, Estrogen receptor (Homo sapiens); assay: Agonist activity at ER in human MCF7:WS8 cells assessed as increase in pS2 gene expression at 10^-6 M after 48 hrs by RT-PCR analysis; assay type: cell-based; outline: as §1
[4] = biological target: T1, Estrogen receptor (Homo sapiens); assay: Agonist activity at ER in human MCF7:WS8 cells assessed as increase in GREB1 gene expression at 10^-6 M after 48 hrs by RT-PCR analysis; assay type: cell-based; outline: as §1
[5] = biological target: T1, Estrogen receptor (Homo sapiens); assay: Antagonist activity at ER in human MCF7:WS8 cells assessed as inhibition of estradiol-induced cell growth by measuring DNA level after 7 days treated at highesy drug concentration by fluorescence analysis; assay type: cell-based
[6] = biological target: T1, Estrogen receptor (Homo sapiens); assay: Agonist activity at ER in human MCF7:WS8 cells assessed as cell growth by measuring DNA level at 0.56 X 10^-9 M after 7 days by fluorescence analysis; assay type: cell-based; outline: as §2
[7] = Effect on ER-alpha protein level in human MCF7:WS8 cells at 1 nM after 24 hrs by Western blot analysis; assay type: functional
Outline: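 Cells estrogen-starved 3 days in phenol red-free RPMI 1640, 3 million seeded per 10 cm dish, treated 24 h. Lysates (20 μg protein by BCA) run on 4–12% Bis-Tris gels, blotted to nitrocellulose, probed with rabbit anti-ERα and anti-β-actin, detected by ECL. Densitometry normalized to β-actin, background subtracted, vehicle = 100%. Three independent experiments.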

[8] = biological target: T1, Estrogen receptor (Homo sapiens); assay: Antagonist activity at ER in human MCF7:WS8 cells assessed as inhibition of estradiol-induced cell growth by measuring DNA level after 7 days by fluorescence analysis; assay type: cell-based; conditions: concentration not given here
[9] = biological target: T1, Estrogen receptor (Homo sapiens); assay: Agonist activity at ER in human MCF7:WS8 cells assessed as cell growth by measuring DNA level at 1.17 X 10^-9 M after 7 days by fluorescence analysis; assay type: cell-based; outline: as §2
[10] = biological target: T1, Estrogen receptor (Homo sapiens); assay: Antagonist activity at ER in human MCF7:WS8 cells assessed as inhibition of estradiol-induced cell growth by measuring DNA level at 10^-6 M after 7 days by fluorescence analysis; assay type: cell-based

Activity [1] | Activity [2] | Activity [3] | Activity [4] | inhibition [5] [%] | Activity [6] | inhibition [8] [%] | Activity [9] | inhibition [10] [%] | Compound | Activity [7] [%]
Active | Active | Active | Active | 20 |  |  |  |  | COc1ccc2c(c1)CCCC(c1ccccc1)=C2c1ccc(O)cc1 | 
Active | Active | Active | Active | 20 | inactive |  |  |  | CN(C)CCOc1ccc2c(c1)CCCC(c1ccccc1)=C2c1ccc(O)cc1 | 
Active | Active | Active | Active | 20 |  |  |  |  | COc1ccc(C2=C(c3ccccc3)CCCc3cc(O)ccc32)cc1 | 
 |  |  |  |  |  |  |  |  | C[C@]12CC[C@@H]3c4ccc(O)cc4CC[C@H]3[C@@H]1CC[C@@H]2O [ESTRADIOL] | 60
Active |  | Active | Active | 10 |  | 10 | inactive |  | CNCCOc1ccc2c(c1)CCCC(c1ccccc1)=C2c1ccc(O)cc1 | 
Active | Active | Active | Active | 20 |  |  |  |  | CCC(=C(c1ccc(O)cc1)c1ccc(O)cc1)c1ccccc1 | 
Active | Active | Active | Active | 20 |  |  |  | 20 | CCOc1ccc(C2=C(c3ccccc3)CCCc3cc(O)ccc32)cc1 | 
Active | Active | Active | Active | 20 |  |  |  |  | CCOc1ccc2c(c1)CCCC(c1ccccc1)=C2c1ccc(O)cc1 | 
Active |  | Active | Active | 20 |  |  |  |  | CCC(=C(c1ccc(O)cc1)c1ccc(O)cc1)c1ccc(O)cc1 | 
